Screening results: PubChem BioAssay, Johns Hopkins Ion Channel Center
Hits are enriched below; roughly 3.8% of the tested compounds scored in any of these assays.
KCNK9 block: blocks the human KCNK9 two-pore domain potassium channel; hit rate 1.2% among 310,000; Q9NPC2; B-score at 10 µM; HEK293 KCNK9, FluxOR thallium flux fluorescence; stronger effect = lower value;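 active = ratio B-score over 3 SD below the library mean, with starting fluorescence within 5 SD of its mean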;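 also: negative B-score means less thallium flux so channel inhibition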
Target sequence (Q9NPC2 whole entry, looked up, the tested form may be a part): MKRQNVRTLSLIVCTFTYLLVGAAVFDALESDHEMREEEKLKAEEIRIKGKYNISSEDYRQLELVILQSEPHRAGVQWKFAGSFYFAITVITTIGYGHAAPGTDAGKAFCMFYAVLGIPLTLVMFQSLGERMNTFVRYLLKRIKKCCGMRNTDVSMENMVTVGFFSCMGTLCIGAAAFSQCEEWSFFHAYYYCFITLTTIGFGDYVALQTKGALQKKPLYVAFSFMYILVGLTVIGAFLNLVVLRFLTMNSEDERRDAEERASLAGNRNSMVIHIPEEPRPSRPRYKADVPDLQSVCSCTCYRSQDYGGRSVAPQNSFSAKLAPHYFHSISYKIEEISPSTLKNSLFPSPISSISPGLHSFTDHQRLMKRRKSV
KCNQ1 block: inhibitors of human KCNQ1 potassium channel; P51787; CHO-K1 KCNQ1, FluxOR thallium flux fluorescence; stronger effect = higher value; B-score at 10 µM; hit rate 1.3% among 310,000; AID 2642;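 active = compounds whose thallium flux B-score, printed positive for inhibition, exceeds three library SD while starting fluorescence stays within three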;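 also: channel opened by potassium depolarization with thallium stimulus after 20 min compound exposure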
KCNQ1 pot: potentiates or activates the human KCNQ1 potassium channel; P51787; CHO-K1 KCNQ1, thallium flux FluxOR fluorescence; stronger effect = higher value; B-score at 10 µM; hit rate 0.35% among 310,000;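 active = fluorescence ratio B-score, a plate-corrected score, at least three library SD, with initial intensity B-score within 5 SD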
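Doses: Single concentration per compound, DMSO matched to controls | Test system: KCNQ1-transfected CHO-K1 cells | Timing: 90 min dye loading and 20 min compound exposure, both at room temperature | Measured by: Kinetic FluxOR thallium fluorescence, 10-s 1-Hz baseline, 110-s post-stimulus read | Medium: Assay buffer with matched DMSO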
Kir21 block: blocks the mouse Kir2.1 inward-rectifier potassium channel; hit rate 0.85% among 310,000; B-score at 10 µM; AID 1672; HEK293-Kir2.1, FluxOR thallium flux fluorescence; stronger effect = lower value; P35561;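 active = fluorescence ratio B-score at or below minus 3 SD of library scores, with starting-brightness B-score within 2 SD, cut at about -4.2 in these data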;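 also: channel flux triggered by added potassium and thallium sulfate stimulus; B-score of peak minus minimum fluorescence over baseline after thallium stimulus; more negative B-score means stronger Kir2.1 block with less thallium influx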
Target sequence (P35561 whole entry, looked up): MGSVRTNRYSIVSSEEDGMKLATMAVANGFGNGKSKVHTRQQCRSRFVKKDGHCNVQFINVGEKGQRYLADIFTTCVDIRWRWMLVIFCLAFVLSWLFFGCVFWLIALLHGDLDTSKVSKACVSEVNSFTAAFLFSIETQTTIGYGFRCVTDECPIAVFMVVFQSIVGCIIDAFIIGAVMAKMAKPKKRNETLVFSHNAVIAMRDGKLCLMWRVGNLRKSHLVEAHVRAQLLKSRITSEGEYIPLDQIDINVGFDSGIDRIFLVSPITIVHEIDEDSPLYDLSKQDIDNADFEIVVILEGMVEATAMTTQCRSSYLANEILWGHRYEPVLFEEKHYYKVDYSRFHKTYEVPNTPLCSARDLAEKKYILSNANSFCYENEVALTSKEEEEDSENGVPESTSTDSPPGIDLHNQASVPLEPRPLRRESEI
KCNK3 inh: human KCNK3 channel inhibition, primary screen. CHO-KCNK3 thallium flux, FluxOR fluorescence; stronger effect = lower value. B-score at 10 µM. hit rate 0.84% among 340,000;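 active = B-score under library mean minus 4 SD, starting fluorescence ratio at most library mean plus 5 SD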;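 also: more negative B-score means stronger inhibition of thallium flux through KCNK3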
hERG protect: hERG (human) protection from proarrhythmic block; Q12809; CHO-hERG, FluxOR thallium flux, dofetilide IC70 present; activation (rescue from dofetilide block), less the hit threshold, % at 10 µM; hit rate 0.51% among 310,000; AID 1511;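 active = activation above the mean of controls blocked by dofetilide plus 5 SD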;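 also: thallium influx through hERG after potassium depolarization seen as dye fluorescence rise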
KCNK9 block conf: confirmation of human KCNK9 potassium channel inhibitors | shares compounds with KCNK9 block | hit rate 43% among 4,900 | HEK293 KCNK9 cells, FluxOR thallium flux fluorescence | inhibition, % at 10 µM;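 active = thallium signal inhibited by more than 5 SD of the compound-free buffer control wells, on both duplicate plates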
Kir21 sel: mouse Kir2.1 off-target activity of KCNK9 modulators; shares compounds with KCNK9 block; Kir2.1 cells, FluxOR thallium flux fluorescence; inhibition, % at 10 µM; hit rate 4% among 4,900;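 active = thallium signal drop more than 5 SD beyond the mean of the no-compound control wells, seen in both duplicate plates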;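 also: signal is fluorescence rise after thallium addition divided by baseline fluorescence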
HEK293 Tl ctr: non-induced cell nonspecific activity of KCNK9 modulators. shares compounds with KCNK9 block. non-induced KCNK9-HEK293, FluxOR thallium flux. inhibition, % at 10 µM. hit rate 40% among 4,900;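 active = thallium signal drop beyond 5 SD of the untreated control mean, on both duplicate plates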
KCNK3 confirm: confirmation of human KCNK3 two-pore domain potassium channel inhibitors. shares compounds with KCNK3 inh. CHO-KCNK3 thallium flux, FluxOR fluorescence; 0% buffer, 100% carvedilol maximal block. ratio percent of control, % at 10 µM. hit rate 99% among 2,400. AID 651638;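 active = ratio percent of control, averaged over triplicates, above buffer control mean plus 5 SD, cut at about 64% in these data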;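 also: ratio is the fluorescence rise from min to max over baseline after thallium stimulus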
KCNK3 uninduced: counter-screen for KCNK3 inhibitors: effect in non-induced cells | hit rate 40% among 2,400 | thallium flux ratio (lower = more inhibition) at 10 µM | non-induced KCNK3 parental cells, FluxOR thallium flux; stronger effect = lower value | AID 651747 | shares compounds with KCNK3 inh;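 active = thallium flux ratio, averaged over three wells, more than 5 SD below the buffer control mean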;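 also: host cells are CHO cells without KCNK3 induction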
Each line names hits and unclear results; the compound was inactive in the other large screens (follow-up assays come after a bar, where shown).

COc1ccc(C(=O)C2CCCN(C(=O)c3noc4c3CCCC4)C2)c(C)c1 (stereo not drawn)	none | KCNK9 block conf inactive | Kir21 sel inactive | HEK293 Tl ctr inactive
O=C(NCCNc1ccc([N+](=O)[O-])cc1C(F)(F)F)c1cccc(F)c1	none | KCNK9 block conf inactive | Kir21 sel inactive | HEK293 Tl ctr inactive
O=C(N/N=C/c1ccc(N2CCOCC2)cc1)c1ccccc1OCCOc1ccccc1	KCNK9 block -12, KCNQ1 block 7, KCNK3 inh -11 | KCNK9 block conf 30% | Kir21 sel inactive | HEK293 Tl ctr 26% | KCNK3 confirm 101 | KCNK3 uninduced inactive
CSc1ccccc1OCc1cc(C(=O)N2CCc3sccc3C2)no1	none | KCNK9 block conf inactive | Kir21 sel inactive | HEK293 Tl ctr inactive
Cc1cccc(OCCCC(=O)N2CCCc3ccccc32)c1C	none | KCNK9 block conf inactive | Kir21 sel inactive | HEK293 Tl ctr inactive
c1ccc(-c2nnnn2-c2ccccn2)cc1	none (no result: KCNK9 block, KCNQ1 block, KCNQ1 pot, Kir21 block, hERG protect)
NC(=O)COC(=O)c1ccccc1Nc1ccc(SC(F)F)cc1	none
Cc1nc(NCCc2ccccc2)c2oc3ccccc3c2n1	KCNK9 block -12.7, KCNK3 inh -10.4 | KCNK9 block conf 55.5% | Kir21 sel inactive | HEK293 Tl ctr inactive | KCNK3 confirm 131.0 | KCNK3 uninduced 0.122
O=C(N/N=C/c1cccnc1)c1ccccc1OCc1ccc(Br)cc1	KCNK9 block -10.8, KCNK3 inh -10.9 | KCNK9 block conf 29.5% | Kir21 sel inactive | HEK293 Tl ctr inactive | KCNK3 confirm 115.3 | KCNK3 uninduced 0.157
CSc1nc(N2CCN(c3ccccc3Cl)CC2)c2ccccc2n1	KCNK9 block -14.2 | KCNK9 block conf 59.5% | Kir21 sel inactive | HEK293 Tl ctr 33.5% | KCNK3 confirm 104.0 | KCNK3 uninduced inactive
O=C(Nc1cccc(NC(=O)c2ccccc2Cl)c1)c1cccs1	KCNK9 block -13 | KCNK9 block conf 57% | Kir21 sel inactive | HEK293 Tl ctr 28% | KCNK3 confirm 112 | KCNK3 uninduced inactive
Cc1cc(C)c2c(=O)n(CC(=O)N3CCC(Cc4ccccc4)CC3)sc2n1	none (no result: KCNK3 inh)
Cc1ccccc1Sc1c(C#N)c(-c2ccccc2)nn1C	KCNK9 block -8.6, KCNK3 inh -12 | KCNK9 block conf 42% | Kir21 sel inactive | HEK293 Tl ctr 50% | KCNK3 confirm 123 | KCNK3 uninduced 0.13
CCc1cc2c(CN(C)Cc3ccccc3F)cc(=O)oc2cc1O	KCNK9 block -8.47, Kir21 block -5.91, KCNK3 inh -14.7 | KCNK9 block conf 41.5% | Kir21 sel inactive | HEK293 Tl ctr inactive | KCNK3 confirm 113.7 | KCNK3 uninduced 0.159
CC(C)(c1ccccc1)c1ccc(OCCn2cnc3ccccc3c2=O)cc1	KCNK3 inh -13 | KCNK9 block conf inactive | Kir21 sel inactive | HEK293 Tl ctr 40% | KCNK3 confirm 73 | KCNK3 uninduced 0.15
Cc1cccc2sc(NNC(=O)c3ccc(S(=O)(=O)N4CCc5ccccc5C4)cc3)nc12	none | KCNK9 block conf inactive | Kir21 sel inactive | HEK293 Tl ctr inactive
CSc1nc(Oc2ccc3ccccc3c2)c2sccc2n1	KCNK9 block -10, KCNK3 inh -9 | KCNK9 block conf 41% | Kir21 sel inactive | HEK293 Tl ctr 32% | KCNK3 confirm 98 | KCNK3 uninduced inactive
COc1ccc(NC(=O)c2sccc2SCc2cccc(C(F)(F)F)c2)cc1	KCNK9 block -16.2, Kir21 block -4.51, KCNK3 inh -9.1 | KCNK9 block conf 54.5% | Kir21 sel 34.0% | HEK293 Tl ctr 40.5% | KCNK3 confirm 118.0 | KCNK3 uninduced inactive
Cc1ccc(S(=O)(=O)N(C)C)cc1NC(=O)CSc1nnnn1-c1ccc(O)cc1	KCNK9 block -14, KCNK3 inh -9.8 | KCNK9 block conf 42% | Kir21 sel inactive | HEK293 Tl ctr 26% | KCNK3 confirm 106 | KCNK3 uninduced inactive
Cc1cccc(Nc2nnc(-c3ccc(N4CCOCC4)c([N+](=O)[O-])c3)c3ccccc23)c1	none | KCNK9 block conf inactive | Kir21 sel inactive | HEK293 Tl ctr inactive
Cc1cccc(C(C)C)c1-n1nnnc1-c1ccccc1	KCNK9 block -12, KCNK3 inh -10 | KCNK9 block conf 53% | Kir21 sel inactive | HEK293 Tl ctr 40% | KCNK3 confirm 117 | KCNK3 uninduced inactive
COc1ccc(C(=O)C2CCCN(C(=O)/C=C/c3ccccn3)C2)c(C)c1 (stereo not drawn)	none | KCNK9 block conf inactive | Kir21 sel inactive | HEK293 Tl ctr inactive
O=C(Nc1cccc(NC(=O)c2ccco2)c1)c1cccc(Br)c1	KCNK9 block -10.5, KCNK3 inh -13.3 | KCNK9 block conf 59.0% | Kir21 sel inactive | HEK293 Tl ctr inactive | KCNK3 confirm 100.0 | KCNK3 uninduced inactive
CCCSc1nsc(NC(=O)C(c2ccccc2)c2ccccc2)n1	KCNK9 block -8.8, KCNQ1 block 6, KCNK3 inh -9 | KCNK9 block conf 55% | Kir21 sel inactive | HEK293 Tl ctr 42% | KCNK3 confirm 132 | KCNK3 uninduced 0.12
O=C(c1cccc(C(F)(F)F)c1)N1CCOC12CCN(c1ncc(C(F)(F)F)cc1Cl)CC2	none | KCNK9 block conf inactive | Kir21 sel inactive | HEK293 Tl ctr inactive
O=C(NCc1ccccc1)C12CN(Cc3ccccc3)CC1C(c1cccc([N+](=O)[O-])c1)=NO2 (stereo not drawn)	none | KCNK9 block conf inactive | Kir21 sel inactive | HEK293 Tl ctr inactive
Cc1cccc(N2CCN(Cc3nc(-c4cccc(Oc5ccccc5)c4)oc3C)CC2)n1	none | KCNK9 block conf inactive | Kir21 sel inactive | HEK293 Tl ctr inactive
CSC(=NC#N)N1CCN(C(c2ccccc2)c2ccccc2)CC1	KCNK9 block -9.79 | KCNK9 block conf 39.0% | Kir21 sel inactive | HEK293 Tl ctr 35.0% | KCNK3 confirm 122.7 | KCNK3 uninduced inactive
Cc1cc(C(=O)CSc2nc3ccc(Cl)cc3[nH]2)c(C)n1Cc1ccco1	KCNK3 inh -9.7 | KCNK9 block conf inactive | Kir21 sel inactive | HEK293 Tl ctr inactive | KCNK3 confirm 93.7 | KCNK3 uninduced inactive
Cc1cccc(OCC(=O)Nc2ccccc2N2CCCCC2)c1	KCNK9 block -9.9, KCNK3 inh -9.9 | KCNK9 block conf 77% | Kir21 sel inactive | HEK293 Tl ctr 47% | KCNK3 confirm 98 | KCNK3 uninduced inactive
Nc1cccc(C(=O)Nc2cccc3ncccc23)c1	none
O=C(c1ccccc1)c1cccc(NC(=O)c2ccc(Br)o2)c1	KCNK9 block -9.15, KCNK3 inh -9.73 | KCNK9 block conf inactive | Kir21 sel inactive | HEK293 Tl ctr inactive | KCNK3 confirm 105.7 | KCNK3 uninduced inactive
O=C(O)c1cc(NS(=O)(=O)c2ccc(F)cc2)cc(NS(=O)(=O)c2ccc(F)cc2)c1	none (no result: KCNK9 block, KCNQ1 block, KCNQ1 pot, Kir21 block, hERG protect)
COc1ccc(NC2=C(C(C)=O)C(c3ccc(N(C)C)cc3)C(C(C)=O)C(C)(O)C2)cc1 (stereo not drawn)	none
CC1=NN(c2ccc(C(=O)O)cc2)C(=O)/C1=C/c1ccc(-c2ccccc2F)o1	none | KCNK9 block conf inactive | Kir21 sel inactive | HEK293 Tl ctr inactive
